Insulin prom up: MIN6 insulin promoter up-regulation. MIN6 insulin promoter-GFP reporter, high-content imaging; hits give high values. z-score at 5 µM. 190,000 tested, 0.3% active. AID 1625;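 active = z-score above 3 at 5 µM with at least 500 cells counted in the well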
Calb FLC: affects C. albicans growth with fluconazole. C. albicans CaCi-2 + fluconazole, Alamar Blue growth, 48 h. growth inhibition, % (concentration not given with the values). 300,000 tested, 0.57% active;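 active = growth inhibition above about 58% in most replicates, limit read from the data, passing the limit was not always enough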;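 also: all wells also contain fluconazole at 8 µg/ml as a sub-toxic cotreatment; 0% = median of DMSO wells and 100% = median of geldanamycin control wells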
SR-BI HDL uptake: mouse SR-BI HDL lipid transfer inhibition | ldlA[mSR-BI] CHO cells, DiI-HDL uptake fluorescence, 3 h | inhibition, % at 12.5 µM | 320,000 tested, 0.96% active | AID 488896;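 active = mean replicate inhibition of at least 70% and a set share of replicates each scoring 70 or more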;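 also: 0% = median of neutral control wells and 100% = median of positive control wells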
Target sequence (Q61009 whole entry, looked up): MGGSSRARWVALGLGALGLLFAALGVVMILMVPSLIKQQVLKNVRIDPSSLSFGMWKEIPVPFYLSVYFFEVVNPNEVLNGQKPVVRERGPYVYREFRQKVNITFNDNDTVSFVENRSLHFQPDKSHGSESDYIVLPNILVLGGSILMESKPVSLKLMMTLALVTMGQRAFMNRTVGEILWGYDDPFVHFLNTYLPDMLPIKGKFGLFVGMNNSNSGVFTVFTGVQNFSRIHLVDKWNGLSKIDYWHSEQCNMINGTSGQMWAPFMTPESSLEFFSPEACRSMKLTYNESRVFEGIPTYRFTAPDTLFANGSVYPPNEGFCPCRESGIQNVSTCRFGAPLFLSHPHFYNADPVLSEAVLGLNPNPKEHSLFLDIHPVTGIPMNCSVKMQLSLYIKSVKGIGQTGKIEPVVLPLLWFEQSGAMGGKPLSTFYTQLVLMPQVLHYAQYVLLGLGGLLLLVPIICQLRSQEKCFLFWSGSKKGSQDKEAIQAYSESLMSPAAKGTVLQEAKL
m5-HT2A agonist: activates the mouse 5-HT2A serotonin receptor | CHO-K1 mHTR2A beta-arrestin complementation, luminescence; percent of 30 µM serotonin response | P35363 | activation, % at 7.6 µM | AID 624169 | 360,000 tested, 0.66% active;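 active = activation above a run cutoff, the mean activation of all tested compounds plus 3 SD, cut at about 14% in these data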;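 also: 0% = plate median of compound wells and 100% = 30 µM serotonin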
SR-BI DiI-HDL act: enhances SR-BI lipid uptake from DiI-HDL; 320,000 tested, 0.096% active; activation, % at 12.5 µM; CHO ldlA[mSR-BI] cells, DiI-HDL uptake fluorescence, 3 h; 100 = double the neutral-control signal;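 active = mean replicate activation of at least 60% and every replicate at or above 60%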;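 also: 0% = median plate neutral-control signal and 100% = twice that signal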
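Assay system: CHO ldlA[mSR-BI] cells, LDL receptor-null, SR-BI overexpressing; medium: Ham's F12 with 0.5% BSA, HEPES 25 mM, pH 7.4; also added: DiI-HDL 10 µg/mL; timing: 3 h uptake period with compound, 37 °C; signal: DiI fluorescence, bottom read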
MIN6 prolif-1: induces beta-cell replication in MIN6 cells; proliferation, % at 10 µM; 330,000 tested, 0.29% active; MIN6 cells proliferation, ATPlite luminescence, 48 h; cells starved in 0.2% serum; 100% = growth in 10% serum; AID 2380;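 active = compounds whose signal lies at least 3.5 SD above the mean of all wells on their plate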;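 also: 0% = DMSO-treated cells in low-serum medium and 100% = 10% serum control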
MIN6 prolif-2: MIN6 beta-cell replication induction, confirmed | shares compounds with MIN6 prolif-1 | MIN6 beta-cell proliferation, ATPlite luminescence, 48 h; cells kept in 0.2% serum; scaled between 0.2% and 10% serum | proliferation increase, % at 50 µM | 920 tested, under 10 active;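 active = proliferation increase above 40% at any of the four tested concentrations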
Active calls of the source: *; / = no result shown. In the library only some 2.4% were active in any assay of this set; here they are far more common.

SMILES	Insulin prom up	Calb FLC	SR-BI HDL uptake	m5-HT2A agonist	SR-BI DiI-HDL act	MIN6 prolif-1	MIN6 prolif-2
CC(=O)c1ccc(NC(=S)NCc2ccc(Cl)cc2Cl)cc1	0.19	-6	1	-3	-1	-7	/
N#Cc1ccc(C(=O)Nn2cnnc2)cc1	/	-3	-11	-2	11	8.2*	-1
COc1ccc(/C(C)=N/NC(=O)CNC(=O)c2cccnc2)c(OC)c1	/	-5	6	5	-6	6.4*	1
COc1ccc(C2CC(c3ccccc3)=NN2C(=O)CCC(=O)O)cc1 (stereo not given)	/	0	-8	0	8	1	/
c1cncc(CN2CCN(c3cc(-c4cnc5ccccc5c4)nc4ccnn34)CC2)c1	/	/	/	-5	/	/	/
COc1ccc(N2CCN(C(=O)C3CCN(C(=O)c4cccc(Cl)c4)CC3)CC2)cc1	/	-7	-1	8	1	-2	/
O=C1S/C(=C/c2ccc(N3CCOCC3)o2)C(=O)N1Cc1ccc(F)cc1	/	-4	-7	-1	7	-6	/
O=C(NC1CCN(Cc2ccccc2)CC1)c1ccccc1	/	-6	-7	-8	7	8.2*	-1
Cc1ccc(CNc2oc(-c3ccco3)nc2C#N)cc1	/	-10	-20	-7	20	0.0*	-6
CC(C)Sc1nc2c(cnn2-c2ccc(Cl)cc2)c(=O)[nH]1	/	1	-16	0	16	11*	-2
CC(CNC(=O)C(=O)NC(C)CCc1ccccc1)Cc1ccccc1 (stereo not given)	0.12	-6	9	-1	-9	-2	/
COc1cc(NC(=O)CN(c2ccc(C)cc2)S(=O)(=O)c2c(C)n[nH]c2C)cc(OC)c1	-0.63	7	-17	-7	17	0.0*	-6
O=[N+]([O-])c1ccc(N2CCCC2)c([N+](=O)[O-])c1	/	/	/	-1	/	/	/
Cc1cc(=O)[nH]c(SCc2csc(-c3ccccc3)n2)n1	0.01	0	-17	3	17	-2	/
Cn1c(=O)n(C)c2cc(/C=N/NC(=O)c3ccncc3)ccc21	0.25	-7	/	/	/	-2	/
Clc1ccc(Cn2ncc3c(N4CCN(c5ccccc5)CC4)ncnc32)cc1	/	/	/	1	/	/	/
Cc1cc(C)nc(-n2nc(C)cc2NC(=O)CN2CCC(C)CC2)n1	-0.69	3	-10	-2	10	4.9*	-6
O=C(C[n+]1ccccc1)N/N=C/c1ccc(Cl)c(Cl)c1	/	4	-11	-4	11	-2	/
C[C@H]1CN([C@@H](C)CO)C(=O)Cc2cc(NC(=O)CCC(F)(F)F)ccc2O[C@H]1CN(C)Cc1ccc(C(F)(F)F)cc1	/	/	-25	1	25	-5	/
COCC1CCCCN1C(=O)c1ccc(OC)c(OC2CCN(C(C)C)CC2)c1 (stereo not given)	/	-2	-17	-1	17	4.8*	-2
COc1ccc(-c2nc3c(c(SCC(=O)N4CCCC4)n2)COC(C)(C)C3)cc1	/	24	11	-5	-11	11*	-5
c1ccc(Cn2nnnc2CN2CCCC2)cc1	/	0	-18	1	18	4.8*	2
COc1cc(/C=N/NC(=O)CCOc2ccccc2C)cc(Br)c1O	-0.76	32	15	-4	-15	7.3*	-4
CC(C)n1c(N2CCN(C(=O)NCc3ccccc3)CC2)nc2ccccc21	-0.6	5	35	-2	-35	8.4*	-3
Nc1nc2ncc(C(=O)c3cc(Cl)cc(Cl)c3O)cc2s1	-0.32	-5	-26	9	26	-1	/
O=C(CS(=O)(=O)c1ccc(Br)cc1)N1CCOCC1	/	-10	-12	1	12	11*	-3
NS(=O)(=O)c1ccc(NC(=O)c2ccc3c(c2)CCCC3)cc1	/	-9	21	5	-21	5.3*	0
COc1ccccc1NC(=O)CSc1c2c(nc3ccccc13)CCC2	/	-6	13	-1	-13	8.4*	-6
Cc1ccc(S(=O)(=O)N(C)C)cc1NC(=O)COC(=O)c1n[nH]c(=O)c2ccccc12	-0.25	-8	-22	4	22	11*	1
CCOC(=O)c1c(NC(=O)c2cccc(N3C(=O)CCC3=O)c2)sc(C)c1C	-0.44	24	27	2	-27	-1	/

Assay outcomes deposited in PubChem by several laboratories.
